UBC9 SUMO inh: SUMOylation inhibition. P63279. HTRF SUMOylation assay, SAE1/SAE2 + UBC9, in vitro. inhibition, % at 35 µM. 0.36% of 290,000 active. AID 2006; in the data active means inhibition above about 50%, passing the limit was not always enough
Target sequence (P63279 whole entry, looked up): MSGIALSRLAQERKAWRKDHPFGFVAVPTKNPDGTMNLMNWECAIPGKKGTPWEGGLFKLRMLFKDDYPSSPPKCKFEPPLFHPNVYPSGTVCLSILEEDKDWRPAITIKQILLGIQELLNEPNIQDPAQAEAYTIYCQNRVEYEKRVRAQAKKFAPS
PHOSPHO1 block: blocks human PHOSPHO1 phosphatase activity | inhibition, % at 13.3 µM | 1.1% of 290,000 active | recombinant PHOSPHO1, absorbance phosphatase assay | AID 1565; in the data active means inhibition above about 60%
Target sequence (Q8TCT1 whole entry, looked up): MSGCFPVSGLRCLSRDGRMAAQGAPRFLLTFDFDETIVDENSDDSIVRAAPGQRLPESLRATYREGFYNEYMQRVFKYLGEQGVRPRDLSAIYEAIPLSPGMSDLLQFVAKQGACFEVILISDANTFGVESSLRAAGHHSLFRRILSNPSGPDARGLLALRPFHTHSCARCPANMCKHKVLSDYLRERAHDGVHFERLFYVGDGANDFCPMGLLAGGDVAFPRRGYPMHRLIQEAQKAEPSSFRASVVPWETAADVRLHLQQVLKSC
HCV NS3 hel inh: blocks Hepatitis C virus NS3 helicase unwinding; AID 1800; 0.56% of 290,000 active; NS3 helicase DNA unwinding, Cy5 molecular beacon fluorescence; inhibition, % at 10.9 µM;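 active means inhibition above the mean of all tested compounds plus 3 SD, set per campaign, cut at about 35% in these data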;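 further: 0% = DMSO wells and 100% = thioflavine S control wells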
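Compound dosing – single dose, 10.9 µM nominal final, DMSO 0.8% final · System – NS3 helicase fragment of HCV · Buffer or medium – MOPS pH 6.5, MgCl2, DTT, Tween20, BSA · Signal – Cy5 beacon fluorescence read at start and 1 h · Also added – annealed dual-labelled DNA beacon duplex, ATP-started · Schedule – 1 h at 25 °C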
core dimer inh: HCV core protein dimerization inhibition. TR-FRET GST/Flag-core106 dimerization, 1536-well. inhibition, % at 5 µM. 0.33% of 300,000 active;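 active means inhibition above the mean of all tested compounds plus 3 SD, set per screening campaign, cut at about 45% in these data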
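Assay system: Tagged HCV core106 pair (GST and Flag) | Buffer or medium: KF-containing HEPES buffer, pH 7.45, DTT, CHAPS, BSA | Also added: Eu donor and XL665 acceptor anti-tag antibodies | Dosing: One concentration, 5 µM, in 0.5% DMSO | Timing: 4 h at 22.5 °C | Technique: TR-FRET 671 and 617 nm emission | Repeats: Singlicate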
IMP-1 inhibitor: inhibitors of Pseudomonas aeruginosa IMP-1 metallo-beta-lactamase; purified IMP-1, nitrocefin hydrolysis, epi-absorbance fluorescence; inhibition, % at 5.6 µM; 0.45% of 290,000 active; AID 1556;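 active means inhibition above the mean plus 3 SD of all compounds in the same screening run, cut at about 4.5% in these data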;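 further: 0% = IMP-1 with DMSO and 100% = DMSO wells lacking enzyme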
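System: purified recombinant IMP-1 beta-lactamase. Medium: Zinc- and detergent-supplemented HEPES buffer, pH 7.1. Compound: one 5.6 µM dose […]. Schedule: 15 min preincubation plus 25 min reaction at 25 °C. Technique: Epi-absorbance fluorescence, 480 nm excitation, 530 nm emission.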
VIM-2 inhibitor: inhibitors of Pseudomonas aeruginosa VIM-2 metallo-beta-lactamase; inhibition, % at 5.6 µM; purified VIM-2, nitrocefin hydrolysis, epi-absorbance fluorescence; 0.89% of 290,000 active;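 active means inhibition above the mean of all tested compounds plus 3 SD, cutoff set per screening run, cut at about 7.5% in these data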;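 further: red hydrolysis product quenches plate fluorescence so inhibitors raise well fluorescence; 0% = enzyme with DMSO and 100% = DMSO without enzyme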
The depositor's hits bear a star. Rows were chosen to be rich in hits. Some 3.1% of all compounds tested hit in one or more screens of this group.

Screening CN1C(=O)c2cccc3c(Cl)ccc(c23)C1=O returned UBC9 SUMO inh 20.8, PHOSPHO1 block 9.4, HCV NS3 hel inh 7.4, core dimer inh -1.6, IMP-1 inhibitor -0.1 and VIM-2 inhibitor 0.4.
Screening Cc1cc(C)c2sc(NNC(=O)c3ccc(S(=O)(=O)N4CCc5ccccc5C4)cc3)nc2c1 returned UBC9 SUMO inh 1.4, PHOSPHO1 block 1.3, HCV NS3 hel inh 3.6, core dimer inh 64.2*, IMP-1 inhibitor -0.9 and VIM-2 inhibitor -3.0.
For COc1ccc(-c2n[nH]c(=S)n2Cc2ccco2)cc1 the results were UBC9 SUMO inh 22.8, PHOSPHO1 block 101.6*, HCV NS3 hel inh 10.2, core dimer inh 1.0, IMP-1 inhibitor -3.4 and VIM-2 inhibitor 5.4.
Screening COc1ccc(C(=O)OCC(=O)c2ccc(C3CCCCC3)cc2)cc1 returned UBC9 SUMO inh -1.3, PHOSPHO1 block 20.8, HCV NS3 hel inh -0.7, core dimer inh 1.0, IMP-1 inhibitor -0.5 and VIM-2 inhibitor -0.5.
`Cc1ccc(S(=O)(=O)N2CCOCC2)cc1NC(=O)CNCC1CCCCC1` gave UBC9 SUMO inh -8.3, PHOSPHO1 block -21.4, HCV NS3 hel inh -12.1, core dimer inh 0.5, IMP-1 inhibitor -2.5 and VIM-2 inhibitor -0.9.
For COc1cc(CNCCc2ccccc2)cc(Br)c1OCC(=O)Nc1ccccc1C the results were UBC9 SUMO inh -31.3, PHOSPHO1 block 66.2*, HCV NS3 hel inh -54.6, core dimer inh -4.0, IMP-1 inhibitor -1.9 and VIM-2 inhibitor -2.1.
`N#Cc1ccccc1S(=O)(=O)N1CCN(C(=O)CN2C(=O)NC3(CCCC3)C2=O)CC1` gave core dimer inh -4.4.
Cc1ccc2cc3c(N)c(C(=O)N4CCOCC4)sc3nc2c1 was read as UBC9 SUMO inh 19.4, PHOSPHO1 block 61.4*, HCV NS3 hel inh 5.3, core dimer inh -28.0, IMP-1 inhibitor -4.0 and VIM-2 inhibitor -1.1.
`COc1ccc(-c2nnn(CC(=O)N(CC3CCCO3)C(C(=O)NC(C)(C)C)c3ccco3)n2)cc1OC` (stereo unspecified) gave UBC9 SUMO inh 6.8, PHOSPHO1 block 6.7, HCV NS3 hel inh -0.2, core dimer inh 0.2, IMP-1 inhibitor -2.3 and VIM-2 inhibitor -1.8.
For O=c1cc2c(=O)oc3cc(O)c(O)oc3c2c(O)c1O the results were UBC9 SUMO inh 88.7, PHOSPHO1 block -23.4, HCV NS3 hel inh 15.1, IMP-1 inhibitor 0.6 and VIM-2 inhibitor 2.9.
Screening COc1ccc(/C=N\NS(=O)(=O)c2ccc(Cl)cc2)cc1COc1ccccc1[N+](=O)[O-] returned UBC9 SUMO inh 1.7, PHOSPHO1 block -19.8, HCV NS3 hel inh 1.2, core dimer inh 47.2*, IMP-1 inhibitor 2.3 and VIM-2 inhibitor -0.7.
`CN(C)N=Nc1ccc(S(N)(=O)=O)cc1` gave UBC9 SUMO inh 10.3, PHOSPHO1 block 36.3, HCV NS3 hel inh 0.1, core dimer inh -0.9, IMP-1 inhibitor -0.9 and VIM-2 inhibitor -2.4.
Screening COc1ccc(/C=C/C(=O)NCCSCc2ccco2)cc1OC returned UBC9 SUMO inh 21.4, PHOSPHO1 block 16.2, HCV NS3 hel inh 0.5, core dimer inh 5.7, IMP-1 inhibitor 0.0 and VIM-2 inhibitor -1.2.
Screening Cc1oc2c(C)c3oc(=O)c(CCC(=O)NCCN4CCOCC4)c(C)c3cc2c1C returned UBC9 SUMO inh 27.4, PHOSPHO1 block 29.1, HCV NS3 hel inh -29.4, core dimer inh 4.7, IMP-1 inhibitor -1.0 and VIM-2 inhibitor 4.6.
O=[N+]([O-])c1cc2c(cc1/C=N/n1c(-c3ccccn3)n[nH]c1=S)OCO2 was read as UBC9 SUMO inh 81.7, PHOSPHO1 block 73.5*, HCV NS3 hel inh 34.1, core dimer inh -5.0, IMP-1 inhibitor -5.6 and VIM-2 inhibitor 1.6.
COc1ccccc1-n1c(=O)c(C#N)c(-c2ccc([N+](=O)[O-])cc2)c2cc(C(=O)c3cc(F)ccc3O)cnc21 was read as UBC9 SUMO inh 4.7, PHOSPHO1 block 17.0, HCV NS3 hel inh 1.0, core dimer inh 49.3*, IMP-1 inhibitor -2.8 and VIM-2 inhibitor -0.4.
Screening O=C(NCCc1ccc(Cl)cc1)C1CCCO1 (stereo unspecified) returned UBC9 SUMO inh 9.8, PHOSPHO1 block 18.7, HCV NS3 hel inh 0.1, core dimer inh 7.6, IMP-1 inhibitor -2.6 and VIM-2 inhibitor 0.9.

Screening results: PubChem, several laboratories
